Screening results as filed in PubChem BioAssay.
A selection: hits, their analogues and other compounds. The true share with any hit is near 3%.
SENP6 block: inhibitors of human SENP6 protease; inhibition, % at 10 µM; actives 1.8% (n = 330,000); Recombinant SENP6 catalytic domain, aminoluciferin luminescence; Q9GZR1;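 active = inhibition above about 50% at the single tested dose, limit read from the data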
SENP8 block-1: blocks human SENP8 cleavage of Nedd8 substrate | Q96LD8 | recombinant SENP8, Nedd8 substrate fluorescence | inhibition, % at 20 µM | actives 0.64% (n = 360,000); in the data active = inhibition mostly above about 40%, no sharp cut-off; inactive = mostly below about 27%
SENP8 block-2: inhibitors of human SENP8 protease; purified SENP8, Z-RLRGG-aminoluciferin cleavage, luminescence; inhibition, % at 10 µM; actives 1.2% (n = 330,000); AID 2540; in the data active = inhibition above about 50%
SENP7 block: blocks the human protease SENP7; AID 434973; inhibition, % at 5 µM; recombinant SENP7, Z-RLRGG-aminoluciferin luminescence, 40 min; actives 1.5% (n = 330,000);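 active = inhibition above about 50% at the single test dose, limit read from the data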
Apaf-1 inh: human Apaf-1 inhibition. O14727. reconstituted apoptosome caspase-3 activity, DEVD-Rh110 fluorescence. inhibition, % at 20 µM. actives 0.71% (n = 330,000). AID 489030; active = inhibition of at least 40% at 20 µM
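Material: reconstituted apoptosome with Apaf-1, cytochrome c, caspase-9, procaspase-3, dATP. Technique: Rh110 fluorescence intensity. Buffer or medium: pH 7.5 Hepes buffer with CHAPS, BSA, DTT. Times: 30 min plus 50 min, RT.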
UBC13 polyUb: blocks human UBC13 polyubiquitin chain formation. TR-FRET. inhibition, % at 20 µM. P61088. actives 0.47% (n = 330,000); in the data active = inhibition above about 45%, passing the limit was not always enough
Target sequence (P61088 whole entry, looked up): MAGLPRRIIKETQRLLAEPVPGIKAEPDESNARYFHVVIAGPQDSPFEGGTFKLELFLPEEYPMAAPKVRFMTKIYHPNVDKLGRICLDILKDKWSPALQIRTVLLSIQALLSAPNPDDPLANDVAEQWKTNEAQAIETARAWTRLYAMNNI
SENP8 conf-1: confirmation of human SENP8 protease inhibitors. shares compounds with SENP7 block. Recombinant SENP8, Z-RLRGG-aminoluciferin luminescence, 60 min. inhibition, % at 12.5 µM. actives 40% (n = 6,200). AID 488912;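 active = mean inhibition across replicates above about 50%, limit read from the data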
SENP6 confirm: confirmation of human SENP6 protease inhibitors; recombinant SENP6, Z-RLRGG-aminoluciferin luminescence; inhibition, % at 12.5 µM; actives 58% (n = 6,200); shares compounds with SENP7 block
SENP7 confirm: confirmation of human SENP7 protease inhibitors. shares compounds with SENP7 block. recombinant SENP7, Z-RLRGG-aminoluciferin luminescence, 40 min. inhibition, % at 12.5 µM. actives 69% (n = 6,200). AID 488917
Casp3 select: selectivity test for SENP inhibitors: human caspase-3 inhibition; actives 60% (n = 6,200); shares compounds with SENP7 block; AID 488918; inhibition, % at 12.5 µM; purified caspase-3, Z-DEVD-aminoluciferin luminescence, 60 min;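 active = mean inhibition above about 50%, limit read from the data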
Target sequence (P42574 28-227 limits assumed): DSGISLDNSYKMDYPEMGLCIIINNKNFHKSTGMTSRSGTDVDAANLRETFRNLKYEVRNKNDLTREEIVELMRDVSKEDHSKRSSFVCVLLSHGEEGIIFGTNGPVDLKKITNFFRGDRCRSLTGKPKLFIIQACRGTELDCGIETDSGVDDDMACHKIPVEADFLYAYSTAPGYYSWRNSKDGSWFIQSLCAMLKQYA
SENP luc ctr: interferes with luciferase luminescence in SENP counter-screen | shares compounds with SENP7 block | Pre-incubated SENP8/Z-RLRGG-aminoluciferin, luciferase luminescence interference | inhibition, % at 12.5 µM | actives 39% (n = 6,200) | AID 488919;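 active = mean inhibition above about 50% when retested at one dose, limit read from the data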
Apaf-1 inh conf2: Apaf-1 inhibition, single-dose confirmed; shares compounds with Apaf-1 inh; inhibition, % at 20 µM; reconstituted apoptosome, caspase-3 DEVD-Rh110 fluorescence; actives 25% (n = 1,800);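 active = mean inhibition of at least 40% at 20 µM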
Rh110 quench: interferes with Rh110 fluorescence, flagging false Apaf-1 inhibitors | shares compounds with Apaf-1 inh | Rh110 fluorescence interference, quenched caspase reaction | activation (fluorescence interference), % at 20 µM | 1,800 tested, under 10 active | AID 504615;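 active = signal rise of 40% or more at 20 µM, treated as a fluorescence artifact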
Apaf1 inh interf: shows fluorescence interference in the Apaf-1 inhibitor assay format; shares compounds with Apaf-1 inh; fluorescence interference counterscreen, Apaf-1 assay format; IC50, µM; 460 tested, under 10 active; AID 588538; call rule not given here
SENP8 conf-2: confirmation of human SENP8 protease inhibitors. shares compounds with SENP8 block-1. purified SENP8, Nedd8-AMC/pro-Nedd8 cleavage fluorescence, 30 min. inhibition, % at 25 µM. actives 15% (n = 1,400). AID 624319; in the data active = inhibition mostly above about 39%, no sharp cut-off; inactive = mostly below about 34%
Of the large screens only hits and unclear results are named; the others gave an inactive call (follow-up assays come after a bar, where shown).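 The calls were made as follows, unless noted: active = mean inhibition above about 50% in the one-dose retest (limit read from the data); inactive = the rest.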

Cc1ccc(F)c(CNC(=O)C2(C)CCCN2C(=O)C(C)C)c1F (centres undefined)	none (no result: SENP6 block, SENP8 block-2, SENP7 block, Apaf-1 inh, UBC13 polyUb)
O=[N+]([O-])c1ccc(O)c(C=Nc2cccc3ccccc23)c1	SENP6 block 58, SENP8 block-2 61, Apaf-1 inh 88 | SENP8 conf-1 inactive | SENP6 confirm inactive | SENP7 confirm inactive | Casp3 select inactive | SENP luc ctr inactive | Apaf-1 inh conf2 inactive | Rh110 quench inactive
O=C1C(c2ccccc2)=[N+]([O-])c2ccccc21	SENP6 block 64, Apaf-1 inh 85 | SENP8 conf-1 55 | SENP6 confirm 69 | SENP7 confirm 75 | Casp3 select 61 | SENP luc ctr inactive | Apaf-1 inh conf2 87 | Rh110 quench inactive | Apaf1 inh interf inactive
CSc1ncccc1C(=O)OCC(=O)c1ccccc1Br	none
Cc1ccc(NS(=O)(=O)c2cc(C(=O)N3CCCC3)ccc2C)cc1C	none
COc1ccccc1N1C(=O)Cc2ccccc2C1=O	SENP6 block 69, SENP8 block-1 90 | SENP8 conf-1 inactive | SENP6 confirm 63 | SENP7 confirm inactive | Casp3 select inactive | SENP luc ctr inactive | SENP8 conf-2 55
CC(=O)N1N=C(c2ccccc2)OC1c1ccc([N+](=O)[O-])s1 (centres undefined)	SENP6 block 66, SENP8 block-1 61 | SENP8 conf-1 inactive | SENP6 confirm inactive | SENP7 confirm inactive | Casp3 select inactive | SENP luc ctr inactive | SENP8 conf-2 39
CC(C)(C)NC(=O)C(c1ccc(C#N)cc1)n1c(=O)c(-c2cc3ccccc3[nH]2)nc2ccccc21 (centres undefined)	none (no result: SENP6 block, SENP8 block-2, SENP7 block, Apaf-1 inh, UBC13 polyUb)
COc1cc(C(C)=O)ccc1OCC(=O)N1CCCC1c1ccc2c(c1)OCCCO2 (centres undefined)	none (no result: SENP6 block, SENP8 block-2, SENP7 block, Apaf-1 inh, UBC13 polyUb)
CN(C)c1ccc(N/C=C/C(=O)c2ccco2)cc1	SENP6 block 96, SENP8 block-1 45, SENP8 block-2 90, SENP7 block 96 | SENP8 conf-1 inactive | SENP6 confirm 94 | SENP7 confirm 101 | Casp3 select 95 | SENP luc ctr inactive | SENP8 conf-2 inactive
COc1ccc(/C=N/Nc2cc(N(C)C)nc(N(C)C)n2)cc1	SENP6 block 80, SENP7 block 72, Apaf-1 inh 97 | SENP8 conf-1 inactive | SENP6 confirm 82 | SENP7 confirm 81 | Casp3 select inactive | SENP luc ctr inactive | Apaf-1 inh conf2 95 | Rh110 quench inactive | Apaf1 inh interf inactive
CC(=O)OC(C(=O)Nc1nccs1)c1ccccc1 (centres undefined)	none
